From ChEMBL document CHEMBL1134314, “Characterization of the 1H-cyclopentapyrimidine-2,4(1H,3H)-dione derivative (S)-CPW399 as a novel, potent, and subtype-selective AMPA receptor full agonist with partial desensitization properties” (J Med Chem, 2001)
The source made the active and inactive calls. The calls are words filed in the database; no cut-off is given here.

Tests used:
[1] = target: Glutamate NMDA receptor (Rattus norvegicus) (UniProt P35439+Q00959+Q00960+Q00961+Q62645+Q8VHN2+Q9R1M7); experiment: Binding affinity towards NMDA receptor; not active; assay type: protein-complex assay
Method in brief: (§1)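 Radioligand competition binding on native ionotropic glutamate receptors in rat brain membranes. Inactivity was defined at 10^-4 M. Values are means ± SEM of three to four competition experiments, each run in triplicate.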

[2] = Hill slope was determined
[3] = target: Glutamate receptor ionotropic, kainate; experiment: Binding affinity towards Ionotropic glutamate receptor kainate in rat brain; assay type: tissue-based; method in brief: as §1
[4] = target: Glutamate receptor ionotropic, AMPA (Rattus norvegicus, UniProt P19490+P19491+P19492+P19493); experiment: Binding affinity towards AMPA receptor in rat brain; assay type: tissue-based

## N[C@@H](Cn1c2c(c(=O)[nH]c1=O)CCC2)C(=O)O
[1]
  NA: inactive
[2]
  Hill coefficient: 0.95 nH [middle of 8 runs]
[3]
  Ki: 7.94 µM

## N[C@@H](Cn1c2c(c(=O)[nH]c1=S)CCC2)C(=O)O
[4]
  Ki: 1.37 µM
[3]
  Ki: > 10 µM
